Reference: ChEMBL document CHEMBL1221342, “Synthesis and in vitro antitumor activity of new 4,5-dihydropyrazole derivatives” (Bioorg Med Chem, 2010)

Tests used:
NCI-H460 = experiment: Cytotoxicity against human NCI-H460 cells after 72 hrs by SRB assay; assay type: functional, cell-based; details: NCI-H460, 72 h
In short: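 NCI-H460 (ATCC) cells seeded in 96-well plates in growth medium. Scalar drug concentrations added 24 h after plating, then 72 h exposure. Surviving cells stained with sulforhodamine B, OD read at 570 nm. IC50 (50% growth inhibition) fitted from dose–response curves. Mean ± SE of at least three independent experiments.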

SF-295 = experiment: Growth inhibition of human SF295 cells after 48 hrs by SRB assay; assay type: functional; details: SF-295, 48 h
In short: (§1)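 NCI 60-cell-line screen. Cells grown in RPMI1640 with 5% fetal calf serum and 2 mM L-glutamine, with inoculum density set by cell line. Preincubated 24 h, then given compound in DMSO at 10^-4 to 10^-8 M (five 10-fold steps) for 48 h continuous exposure. Growth measured by SRB protein assay. GI50, TGI and LC50 reported as –log molar.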

HCT-15 = experiment: Growth inhibition of human HCT15 cells after 48 hrs by SRB assay; assay type: functional; details: HCT-15, 48 h; in short: as §1
SW-620 = experiment: Growth inhibition of human SW620 cells after 48 hrs by SRB assay; assay type: functional; details: SW-620, 48 h; in short: as §1
CAKI-1 = experiment: Growth inhibition of human Caki1 cells after 48 hrs by SRB assay; assay type: functional; details: CAKI-1, 48 h; in short: as §1
M14 = experiment: Growth inhibition of human M14 cells after 48 hrs by SRB assay; assay type: functional; details: M14, 48 h; in short: as §1
OVCAR-8 = experiment: Growth inhibition of human OVCAR8 cells after 48 hrs by SRB assay; assay type: functional; details: OVCAR-8, 48 h; in short: as §1
BT-549 = experiment: Growth inhibition of human BT549 cells after 48 hrs by SRB assay; assay type: functional; details: BT-549, 48 h; in short: as §1
NCI-H322M = experiment: Growth inhibition of human NCI-H322M cells after 48 hrs by SRB assay; assay type: functional; in short: as §1
SF-539 = experiment: Growth inhibition of human SF539 cells after 48 hrs by SRB assay; assay type: functional; details: SF-539, 48 h; in short: as §1
SR = experiment: Growth inhibition of human SR cells after 48 hrs by SRB assay; assay type: functional; in short: as §1
PC-3 = experiment: Growth inhibition of human PC3 cells after 48 hrs by SRB assay; assay type: functional; details: PC-3, 48 h; in short: as §1
MOLT-4 = experiment: Growth inhibition of human MOLT4 cells after 48 hrs by SRB assay; assay type: functional; details: MOLT-4, 48 h; in short: as §1
[1] = Growth inhibition of human […] cells after 48 hrs by SRB assay; assay type: functional; in short: as §1
K562 = experiment: Growth inhibition of human K562 cells after 48 hrs by SRB assay; assay type: functional; details: K562, 48 h; in short: as §1
OVCAR-4 = experiment: Growth inhibition of human OVCAR4 cells after 48 hrs by SRB assay; assay type: functional; details: OVCAR-4, 48 h; in short: as §1
Malme-3M = experiment: Growth inhibition of human MALME-3M cells after 48 hrs by SRB assay; assay type: functional; in short: as §1
U-251 = experiment: Growth inhibition of human U251 cells after 48 hrs by SRB assay; assay type: functional; details: U-251, 48 h; in short: as §1
COLO 205 = experiment: Growth inhibition of human COLO205 cells after 48 hrs by SRB assay; assay type: functional; details: COLO 205, 48 h; in short: as §1
UO-31 = experiment: Growth inhibition of human UO31 cells after 48 hrs by SRB assay; assay type: functional; details: UO-31, 48 h; in short: as §1
HT-29 = experiment: Growth inhibition of human HT-29 cells after 48 hrs by SRB assay; assay type: functional; details: HT-29, 48 h; in short: as §1
SNB-75 = experiment: Growth inhibition of human SNB75 cells after 48 hrs by SRB assay; assay type: functional; details: SNB-75, 48 h; in short: as §1
DU-145 = experiment: Growth inhibition of human DU145 cells after 48 hrs by SRB assay; assay type: functional; details: DU-145, 48 h; in short: as §1
NCI-H522 = experiment: Growth inhibition of human NCI-H522 cells after 48 hrs by SRB assay; assay type: functional; details: NCI-H522, 48 h; in short: as §1
MDA-MB-435 = experiment: Growth inhibition of human MDA-MB-435 cells after 48 hrs by SRB assay; assay type: functional; details: MDA-MB-435, 48 h; in short: as §1
SK-MEL-28 = experiment: Growth inhibition of human SK-MEL-28 cells after 48 hrs by SRB assay; assay type: functional; details: SK-MEL-28, 48 h; in short: as §1
SK-OV-3 = experiment: Growth inhibition of human SKOV3 cells after 48 hrs by SRB assay; assay type: functional; details: SK-OV-3, 48 h; in short: as §1
HCT-116 = experiment: Growth inhibition of human HCT116 cells after 48 hrs by SRB assay; assay type: functional; details: HCT-116, 48 h; in short: as §1
SK-MEL-2 = experiment: Growth inhibition of human SK-MEL-2 cells after 48 hrs by SRB assay; assay type: functional; details: SK-MEL-2, 48 h; in short: as §1
SK-MEL-5 = experiment: Growth inhibition of human SK-MEL-5 cells after 48 hrs by SRB assay; assay type: functional; details: SK-MEL-5, 48 h; in short: as §1
HOP-62 = experiment: Growth inhibition of human HOP62 cells after 48 hrs by SRB assay; assay type: functional; details: HOP-62, 48 h; in short: as §1
T47D = experiment: Growth inhibition of human T47D cells after 48 hrs by SRB assay; assay type: functional; in short: as §1
TK-10 = experiment: Growth inhibition of human TK10 cells after 48 hrs by SRB assay; assay type: functional; details: TK-10, 48 h; in short: as §1
CCRF-CEM = experiment: Growth inhibition of human CCRF-CEM cells after 48 hrs by SRB assay; assay type: functional; in short: as §1
SF-268 = experiment: Growth inhibition of human SF268 cells after 48 hrs by SRB assay; assay type: functional; details: SF-268, 48 h; in short: as §1
UACC-62 = experiment: Growth inhibition of human UACC62 cells after 48 hrs by SRB assay; assay type: functional; details: UACC-62, 48 h; in short: as §1
MCF7 = experiment: Growth inhibition of human MCF7 cells after 48 hrs by SRB assay; assay type: functional; details: MCF7, 48 h; in short: as §1

With COc1cc(C2CC(c3cccc(O)c3)=NN2C(C)=O)cc(OC)c1OC (stereo unspecified) the IC50 (NCI-H460) was 2.3 µM, the GI50 (SF-295) was 0.316 µM and the TGI (SF-295; read-out: pTGI (converted)) was 5.01 µM. The GI50 (HCT-15) was 0.794 µM, the TGI (HCT-15; read-out: pTGI (converted)) was > 100 µM and the GI50 (SW-620) was 0.794 µM. The TGI (SW-620; read-out: pTGI (converted)) was > 100 µM, the GI50 (CAKI-1) was 2.51 µM and the TGI (CAKI-1; read-out: pTGI (converted)) was > 100 µM. The GI50 (M14) was 0.794 µM, the TGI (M14; read-out: pTGI (converted)) was > 100 µM and the GI50 (OVCAR-8) was 5.01 µM. The TGI (OVCAR-8; read-out: pTGI (converted)) was > 100 µM, the GI50 (BT-549) was 5.01 µM and the TGI (BT-549; read-out: pTGI (converted)) was > 100 µM. For the same compound, the GI50 (NCI-H322M) was 3.98 µM, the TGI (NCI-H322M; read-out: pTGI (converted)) was > 100 µM and the GI50 (SF-539) was 2 µM. The TGI (SF-539; read-out: pTGI (converted)) was 6.31 µM, the GI50 (SR) was 0.1 µM and the TGI (SR; read-out: pTGI (converted)) was > 100 µM. For the same compound, the GI50 (PC-3) was 2 µM, the TGI (PC-3; read-out: pTGI (converted)) was > 100 µM and the GI50 (MOLT-4) was 5.01 µM. The TGI (MOLT-4; read-out: pTGI (converted)) was > 100 µM, the GI50 [1] was 1 µM and the TGI ([1]; read-out: pTGI (converted)) was 5.01 µM. The GI50 (K562) was 0.631 µM, the TGI (K562; read-out: pTGI (converted)) was 63.1 µM and the GI50 (OVCAR-4) was 6.31 µM. For the same compound, the TGI (OVCAR-4; read-out: pTGI (converted)) was > 100 µM, the GI50 (Malme-3M) was 2.51 µM and the TGI (Malme-3M; read-out: pTGI (converted)) was > 100 µM. For the same compound, the GI50 (U-251) was 2.51 µM, the TGI (U-251; read-out: pTGI (converted)) was > 100 µM and the GI50 (COLO 205) was 3.98 µM. The TGI (COLO 205; read-out: pTGI (converted)) was 10 µM, the GI50 (UO-31) was 10 µM and the TGI (UO-31; read-out: pTGI (converted)) was > 100 µM. The GI50 (HT-29) was 3.16 µM, the TGI (HT-29; read-out: pTGI (converted)) was > 100 µM and the GI50 (SNB-75) was 0.398 µM. For the same compound, the GI50 (DU-145) was 3.16 µM, the GI50 (NCI-H522) was 1.58 µM and the TGI (NCI-H522; read-out: pTGI (converted)) was 39.8 µM. For the same compound, the GI50 (MDA-MB-435) was 0.251 µM, the TGI (MDA-MB-435; read-out: pTGI (converted)) was 0.794 µM and the GI50 (SK-MEL-28) was 5.01 µM. The TGI (SK-MEL-28; read-out: pTGI (converted)) was > 100 µM, the GI50 (SK-OV-3) was 2.51 µM and the TGI (SK-OV-3; read-out: pTGI (converted)) was > 100 µM. The GI50 (HCT-116) was 2.51 µM, the TGI (HCT-116; read-out: pTGI (converted)) was > 100 µM and the GI50 (SK-MEL-2) was 6.31 µM. The TGI (SK-MEL-2; read-out: pTGI (converted)) was > 100 µM, the GI50 (SK-MEL-5) was 0.631 µM and the TGI (SK-MEL-5; read-out: pTGI (converted)) was 5.01 µM. It also gave a GI50 (HOP-62) of 0.126 µM, a TGI (HOP-62; read-out: pTGI (converted)) of 2 µM and a GI50 (T47D) of 3.16 µM. For the same compound, the TGI (T47D; read-out: pTGI (converted)) was > 100 µM, the GI50 (TK-10) was 7.94 µM and the TGI (TK-10; read-out: pTGI (converted)) was > 100 µM. The GI50 (CCRF-CEM) was 1 µM, the TGI (CCRF-CEM; read-out: pTGI (converted)) was 5.01 µM and the GI50 (SF-268) was 7.94 µM. The TGI (SF-268; read-out: pTGI (converted)) was > 100 µM, the GI50 (UACC-62) was 2.51 µM and the TGI (UACC-62; read-out: pTGI (converted)) was > 100 µM. The GI50 (MCF7) was 0.501 µM and the TGI (MCF7; read-out: pTGI (converted)) was 10 µM.
